Test results from ChEMBL document CHEMBL1821604, “Anticancer activity and cDNA microarray studies of a (RS)-1,2,3,5-tetrahydro-4,1-benzoxazepine-3-yl]-6-chloro-9H-purine, and an acyclic (RS)-O,N-acetalic 6-chloro-7H-purine” (Eur J Med Chem, 2011).

Experiments:
MCF-10A = experiment: Cytotoxicity against human MCF10A cells after 6 days by SRB colorimetric assay; format: cell-based; conditions: 144 h
[1] = Therapeutic index, ratio of IC50 for human MCF10A cells to IC50 for human MCF7 cells; format: cell-based; conditions: MCF10A cells (normal) versus MCF7 cells (cancer), read-out: Ratio IC50
Summary of the method: (§1)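 Each cell line grown in DMEM with 10% FBS, 37 °C, 5% CO₂. Cells seeded and allowed 24 h, then drug added in medium (≤0.1% v/v DMSO). Medium and drug renewed at day 3, cells kept 3 more days. Sulforhodamine-B read at 492 nm. IC₅₀ taken from semilog dose-response curves by linear interpolation, triplicate wells, at least twice. Index = IC₅₀ normal line / IC₅₀ cancer line.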

HT-29 [2] = experiment: Cytotoxicity against human HT-29 cells after 6 days by SRB colorimetric assay; format: functional, cell-based; conditions: HT-29, 144 h
[3] = Cytotoxicity against rat IEC-6 cells after 6 days by SRB colorimetric assay; format: cell-based; conditions: IEC-6, 144 h
[4] = Therapeutic index, ratio of IC50 for rat IEC-6 cells to IC50 for human HT-29 cells; format: cell-based; conditions: IEC-6 cells (normal) versus HT-29 cells (cancer), read-out: Ratio IC50; summary of the method: as §1
MCF7 [5] = experiment: Cell cycle arrest in human MCF7 cells assessed as accumulation at G0/G1 phase at IC50 after 48 hrs using annexin V-FITC and propidium iodide staining based FACS analysis; format: functional
MCF7 [6] = experiment: Cell cycle arrest in human MCF7 cells assessed as accumulation at S phase at IC50 after 48 hrs using annexin V-FITC and propidium iodide staining based FACS analysis; format: functional
MCF7 [7] = experiment: Cell cycle arrest in human MCF7 cells assessed as accumulation at G2/M phase at IC50 after 48 hrs using annexin V-FITC and propidium iodide staining based FACS analysis; format: functional
HT-29 [8] = experiment: Cell cycle arrest in human HT-29 cells assessed as accumulation at G0/G1 phase at IC50 after 48 hrs using […] propidium iodide staining based FACS analysis; format: functional
HT-29 [9] = experiment: Cell cycle arrest in human HT-29 cells assessed as accumulation at S phase at IC50 after 48 hrs using […] propidium iodide staining based FACS analysis; format: functional
HT-29 [10] = experiment: Cell cycle arrest in human HT-29 cells assessed as accumulation at G2/M phase at IC50 after 48 hrs using […] propidium iodide staining based FACS analysis; format: functional
MCF7 [11] = experiment: Induction of apoptosis in human MCF7 cells assessed viable cells at IC50 after 48 hrs using annexin V-FITC staining by flow cytometry; format: functional
Summary of the method: (§2)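 Cells exposed 48 h to the compound at its IC₅₀ concentration, with 0.5% DMSO-only cells as control. Stained with annexin V-FITC plus propidium iodide, then flow cytometry. Gating: annexin+/PI− = early apoptotic; annexin+/PI+ = late apoptotic; PI only = dead/necrotic; double-negative = viable.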

MCF7 [12] = experiment: Induction of apoptosis in human MCF7 cells assessed early apoptotic cells at IC50 after 48 hrs using annexin V-FITC staining by flow cytometry; format: functional; summary of the method: as §2
MCF7 [13] = experiment: Induction of apoptosis in human MCF7 cells assessed late apoptotic cells at IC50 after 48 hrs using annexin V-FITC staining by flow cytometry; format: functional; summary of the method: as §2
MCF7 [14] = experiment: Induction of apoptosis in human MCF7 cells assessed necrotic cells at IC50 after 48 hrs using annexin V-FITC staining by flow cytometry; format: functional; summary of the method: as §2
HT-29 [15] = experiment: Induction of apoptosis in human HT-29 cells assessed viable cells at IC50 after 48 hrs using annexin V-FITC staining by flow cytometry; format: functional; summary of the method: as §2
HT-29 [16] = experiment: Induction of apoptosis in human HT-29 cells assessed early apoptotic cells at IC50 after 48 hrs using annexin V-FITC staining by flow cytometry; format: functional; summary of the method: as §2
HT-29 [17] = experiment: Induction of apoptosis in human HT-29 cells assessed late apoptotic cells at IC50 after 48 hrs using annexin V-FITC staining by flow cytometry; format: functional; summary of the method: as §2
HT-29 [18] = experiment: Induction of apoptosis in human HT-29 cells assessed necrotic cells at IC50 after 48 hrs using annexin V-FITC staining by flow cytometry; format: functional; summary of the method: as §2
MCF7 [19] = experiment: Down regulation of GBP1 gene expression in human MCF7 cells at IC50 after 48 hrs by cDNA microarray technique relative to control; format: functional
Summary of the method: (§3)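 Cells (8 × 10⁶) were cultured in DMEM with 10% heat-inactivated FBS at 37 °C under 5% CO₂. They were exposed for 48 h to compound at its IC₅₀, with DMSO-treated parallel cultures as controls (final DMSO ≤0.1% v/v). Total RNA was isolated by trizol/chloroform phase separation, RNeasy column cleanup and on-column DNase, then quantified by OD260/OD280. Expression was profiled by cDNA microarray relative to control.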

MCF7 [20] = experiment: Down regulation of CD72 gene expression in human MCF7 cells at IC50 after 48 hrs by cDNA microarray technique relative to control; format: functional
Summary of the method: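 8 × 10⁶ cells exposed 48 h to compound at its IC50 concentration; total RNA isolated with trizol/chloroform and RNeasy columns including on-column DNase step; RNA quantified by OD 260/280; DMSO-treated cultures as control.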

HT-29 [21] = experiment: Upregulation of AVIL gene expression in human HT-29 cells at IC50 after 48 hrs by cDNA microarray technique relative to control; format: functional
HT-29 [22] = experiment: Down regulation of HTN1 gene expression in human HT-29 cells at IC50 after 48 hrs by cDNA microarray technique relative to control; format: functional; summary of the method: as §3
HT-29 [23] = experiment: Down regulation of TCP10 gene expression in human HT-29 cells at IC50 after 48 hrs by cDNA microarray technique relative to control; format: functional
MCF7 [24] = experiment: Upregulation of PTPNS1 gene expression in human MCF7 cells at IC50 after 48 hrs by cDNA microarray technique relative to control; format: functional
MCF7 [25] = experiment: Upregulation of MGC2474 gene expression in human MCF7 cells at IC50 after 48 hrs by cDNA microarray technique relative to control; format: functional
HT-29 [26] = experiment: Down regulation of SLC39A7 gene expression in human HT-29 cells at IC50 after 48 hrs by cDNA microarray technique relative to control; format: functional
HT-29 [27] = experiment: Down regulation of HIRA gene expression in human HT-29 cells at IC50 after 48 hrs by cDNA microarray technique relative to control; format: functional; summary of the method: as §3
HT-29 [28] = experiment: Down regulation of TNPO1 gene expression in human HT-29 cells at IC50 after 48 hrs by cDNA microarray technique relative to control; format: functional
HT-29 [29] = experiment: Down regulation of HBZ gene expression in human HT-29 cells at IC50 after 48 hrs by cDNA microarray technique relative to control; format: functional; summary of the method: as §3
HT-29 [30] = experiment: Down regulation of PRKAG1 gene expression in human HT-29 cells at IC50 after 48 hrs by cDNA microarray technique relative to control; format: functional
MCF7 [31] = experiment: Upregulation of X77737 gene expression in human MCF7 cells at IC50 after 48 hrs by cDNA microarray technique relative to control; format: functional
MCF7 [32] = experiment: Down regulation of FBXL7 gene expression in human MCF7 cells at IC50 after 48 hrs by cDNA microarray technique relative to control; format: functional; summary of the method: as §3
HT-29 [33] = experiment: Upregulation of EGLN3 gene expression in human HT-29 cells at IC50 after 48 hrs by cDNA microarray technique relative to control; format: functional

COC(CN(c1ccccc1CO)S(=O)(=O)c1ccccc1[N+](=O)[O-])n1cnc2ncnc(Cl)c21 (racemic)
IC50 (MCF-10A): 6.23 µM
selectivity ratio [1]: 1.92
IC50 (HT-29 [2]): 3.28 µM
IC50 [3]: 12.1 µM
selectivity ratio [4]: 3.69
Activity (MCF7 [5]): 65.09%
Activity (MCF7 [6]): 23.94%
Activity (MCF7 [7]): 10.98%
Activity (HT-29 [8]): 71.58%
Activity (HT-29 [9]): 10.5%
Activity (HT-29 [10]): 12.7%
Activity (MCF7 [11]): 20.36%
Activity (MCF7 [12]): 6.36%
Activity (MCF7 [13]): 48.49%
Activity (MCF7 [14]): 24.79%
Activity (HT-29 [15]): 54.93%
Activity (HT-29 [16]): 21.1%
Activity (HT-29 [17]): 15.64%
Activity (HT-29 [18]): 8.33%
fold change (FC) (MCF7 [19]): -2.01
fold change (FC) (MCF7 [20]): -2.17
fold change (FC) (HT-29 [21]): 2.46
fold change (FC) (HT-29 [22]): -2.1
fold change (FC) (HT-29 [23]): -2.75
fold change (FC) (MCF7 [24]): 2.89
fold change (FC) (MCF7 [25]): 2.23

O=C(OCC1c2ccccc2-c2ccccc21)N1CC(n2cnc3c(Cl)ncnc32)OCc2ccccc21 (racemic)
IC50 (MCF-10A): 2.14 µM
selectivity ratio [1]: 3.19
IC50 (HT-29 [2]): 3.38 µM
IC50 [3]: 10.1 µM
selectivity ratio [4]: 2.99
Activity (MCF7 [5]): 64.39%
Activity (MCF7 [6]): 22.43%
Activity (MCF7 [7]): 13.18%
Activity (HT-29 [8]): 74.68%
Activity (HT-29 [9]): 14.7%
Activity (HT-29 [10]): 14.9%
fold change (FC) (HT-29 [26]): -2.19
fold change (FC) (HT-29 [27]): -2.35
fold change (FC) (HT-29 [28]): -2.5
fold change (FC) (HT-29 [29]): -2.84
fold change (FC) (HT-29 [30]): -3.98
Activity (MCF7 [11]): 5.07%
Activity (MCF7 [12]): 7.27%
Activity (MCF7 [13]): 72.81%
Activity (MCF7 [14]): 14.85%
Activity (HT-29 [15]): 59.69%
Activity (HT-29 [16]): 18.07%
Activity (HT-29 [17]): 13.63%
Activity (HT-29 [18]): 8.61%
fold change (FC) (MCF7 [31]): 3.11
fold change (FC) (MCF7 [19]): -2.02
fold change (FC) (MCF7 [32]): -2.86
fold change (FC) (HT-29 [33]): 2.14
